# How the values were obtained:
# [1] = DPPH free radical scavenging assay; settings: 0.3 mM DPPH, 30 min at 37 °C, absorbance 515 nm
# Summary of the method: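 Test compound at four concentrations (µg/ml) in microplate wells, mixed with ethanolic DPPH. Blank is solvent alone with DPPH. Absorbance decrease is read after incubation. Run in triplicate and reported as the mean of three values.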
# [2] = Ferric reducing antioxidant potential; settings: 30 min incubation at 37 °C, absorbance 593 nm
# Summary of the method: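 FRAP reagent is 300 mM acetate buffer pH 3.6, 20 mM ferric chloride hexahydrate in water and 10 mM TPTZ in 40 mM HCl, combined 10:1:1 by volume (stock concentrations). Test compound at five concentrations (µg/ml) is added to the reagent in microplate wells, and absorbance is read after incubation. Run in triplicate.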
# [3] = system: glutamate-induced neurotoxicity; settings: concentrations ranging from 0.1 to 10 µM; cited from earlier work
SMILES,IC50 (DPPH radical scavenging activity) [1] [µg/mL],FRAP [2] [mmol/g],attenuation of glutamate-induced neurotoxicity [3]
"C[C@@H]1O[C@@H](OC[C@H]2O[C@@H](Oc3cc(O)c4c(=O)cc(-c5ccc(O)cc5)oc4c3)[C@H](O)[C@@H](O)[C@@H]2O)[C@H](O)[C@H](O)[C@H]1O [Isorhoifolin, isorhoifolin]",1.37,7.67,–
"COc1cc(O)c2c(=O)c(OC)c(-c3ccc(O)cc3)oc2c1 [Jaranol, jaranol]",12,1.5,–
"C[C@@H]1O[C@@H](OC[C@H]2O[C@@H](OCCc3ccc(O)c(O)c3)[C@H](O)[C@@H](O[C@@H]3O[C@@H](C)[C@H](O)[C@@H](O)[C@H]3O)[C@@H]2OC(=O)/C=C/c2ccc(O)c(O)c2)[C@H](O)[C@H](O)[C@H]1O [Poliumoside, poliumoside]",0.042,14.32,significantly attenuated glutamate-induced neurotoxicity
"C[C@@H]1O[C@@H](O[C@@H]2[C@@H](O)[C@H](OCCc3ccc(O)c(O)c3)O[C@H](CO)[C@H]2OC(=O)/C=C/c2ccc(O)c(O)c2)[C@H](O)[C@H](O)[C@H]1O [Verbascoside, verbascoside]",0.53,7.49,–
"Cc1c(C)c2c(c(C)c1O)CC[C@@](C)(CCC[C@H](C)CCC[C@H](C)CCCC(C)C)O2 [α- tocopherol, α-tocopherol, reference compound]",0.41,1.99,–
